# Screening data as filed in PubChem BioAssay.
# In the library only some 2.7% were active in any assay of this set; here they are far more common.
# RAM network inh: blocks the yeast RAM network. AID 868. S. cerevisiae dse1pr::URA3 reporter, 5-FOA growth OD615, 2 d; analog-sensitive cbk1-as2 kinase mutant strain. inhibition, % at 50 µM. 1.8% of 190,000 active;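 active means inhibition above a set limit, 3 SD over mean compound inhibition, cut at about 8.4% in these data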;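 further: 0% = DMSO-only wells with no growth and 100% = 10 µM 1-NA-PP1 full growth; inhibition rescues growth on 5-FOA so higher OD means more RAM inhibition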
# BB579 growth dn: yeast BB579 growth reduction in restrictive medium; S. cerevisiae BB579 growth, OD615, 48 h; inhibition, % at 10 µM; 0.51% of 140,000 active; AID 804;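 active means inhibition above a set limit, 3 SD over the mean compound inhibition, cut at about 44% in these data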
#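 System: Saccharomyces cerevisiae DeaD strain BB579, replicative lifespan model yeast | Buffer or medium: Restrictive glucose-based CSMM-D medium | Times: 4 h preincubation and 48 h exposure at 30 °C | Detection: OD615 turbidity measurement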
# Yeast life ext: yeast lifespan extension. S. cerevisiae growth with nicotinamide, OD615; deaD strain in restrictive glucose medium. AID 775. inhibition of the nicotinamide effect, % at 10 µM. 0.68% of 130,000 active;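 active means inhibition above a set limit, placed 3 SD over the median of all compounds, cut at about 26% in these data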;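 further: 0% = nicotinamide-treated wells and 100% = cells grown without nicotinamide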
#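 Buffer or medium: CSMM-D glucose medium, restrictive; test system: modified budding yeast, DeaD strain; compound: single dose 10 µM compound, 0.25% DMSO; schedule: culture preincubation 4 h, compound exposure 48 h, both 30 °C; detection: optical density (absorbance) at 615 nm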
# sdo1 growth: sdo1-depleted yeast growth rescue | S. cerevisiae sdo1-depleted JHY4D growth rescue, OD600 30 h; stronger effect = higher value; pdr5 snq2 efflux-pump mutant strain | z-score at 10 µM | 0.21% of 140,000 active;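 active means z-score above 3 at both the 24 hr and the 30 hr optical density reads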;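 further: z-score against mean and SD of all compound wells on the same plate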
# Active calls of the source: *; . = not tested or not shown.
SMILES,RAM network inh,BB579 growth dn,Yeast life ext,sdo1 growth
COc1ccc(-c2ccc(SCC(=O)c3ccccc3)nn2)cc1OC,5.3,.,.,.
CC1(C)N([O-])C2=C(c3ccccc3C2=O)[N+](=O)C1(C)C,0.1,-57.6,52.5*,-0.13
CO/N=C/C(=N\Nc1ccc(C)cc1)C(=O)c1ccc(OC)cc1,10.0*,-39.7,3.6,-0.95
CC(=O)c1ccc(-c2ccc(C(=O)N3CCCc4ccccc43)o2)cc1,9.4*,.,.,.
O=C1C(=O)c2c(C(=O)c3ccccc3)coc2-c2ccccc21,-1.2,99.2*,-15.7,-2.89
Cc1nn(-c2ccccc2)c(N2CCCC2)c1/C=N/NC(=O)c1ccccc1O,0.5,-34.6,-5.2,0.21
N#CCSc1nc2ccccc2c2nc3ccccc3n12,1.6,61.0*,-4.7,-0.85
Cc1ccc(C(C(=O)NC2CCCCC2)N(CC2CCCO2)C(=O)CNC(=O)c2cccs2)cc1 (stereo not drawn),8.9*,-19.6,-14.7,0.44
N=C1S/C(=C\c2ccc(-c3cccc(Cl)c3)o2)C(=O)N1c1nccs1,3.4,-22.7,2.4,0.35
Cc1ccc(OCc2nnc(SCc3ccc(C#N)cc3)n2-c2ccc(C)cc2)cc1,8.5*,-29.0,1.5,-0.71
Cc1nn(Cc2ccccc2)c(C)c1NC(=O)CSc1n[nH]c(C)c1[N+](=O)[O-],4.8,-23.4,3.1,0.85
Cc1ccc(Nc2cc(C)nn2-c2nc(C)cc(=O)[nH]2)cc1,1.6,99.7*,-27.0,-2.3
Cc1ccc(-c2c(C(=O)Nc3ccccc3C)c(C)[nH]c(=S)c2C#N)o1,8.5*,.,.,.
CC(C)c1ccc2c(c1)C1(NN=C(c3ccccc3)S1)C(=O)N2 (stereo not drawn),1.6,78.2*,.,-2.2
CCOC(=O)N=Nc1c(O)n(Cc2ccccc2)c2ccccc12,11*,.,.,.
CCOc1ccc(C(C)C)cc1S(=O)(=O)n1ccnc1C,0.7,.,.,.
Cc1ccc(C)c(OCCn2cc(/C=C(\C#N)C(=O)NCC3CCCO3)c3ccccc32)c1 (stereo not drawn),7.0,-2.2,-6.6,0.24
O=C(NCCc1ccccn1)c1cc(-c2cccc3ccccc23)nc2ccccc12,3.0,-37.9,28.1*,-1.14
COc1ccc(-c2cc(C(F)(F)F)nc(S(C)(=O)=O)n2)cc1,-0.9,-34.6,85.1*,-2.49
O=C(CCCSc1nnnn1-c1cccc2ccccc12)c1ccc(F)cc1,9.4*,-31.5,-1.4,-1.58
COCCn1c(COc2ccc(OC)cc2)nc2ccccc21,1.1,-2.7,-4.2,-0.62
Cc1ccc(-c2csc(NC(=O)CSc3nc4ccccc4[nH]3)n2)cc1,9.8*,-58.1,9.1,-1.36
Cc1cc(N/N=C/c2ccc(O)cc2O)nc(-c2ccccc2O)n1,10.3*,-36.1,0.5,-1.27
Oc1ccc(/C=C/c2nc(-c3ccccc3O)n(-c3ccccc3)n2)cc1,2.6,97.9*,-20.1,-1.12
O=C(O)c1ccc(-c2ccc(/C=C3\NC(=O)N(Cc4ccc(Cl)cc4)C3=O)o2)cc1Cl,4.3,.,.,.
SMILES,RAM network inh,BB579 growth dn,Yeast life ext,sdo1 growth
Nc1nc(C(F)(F)F)cc(=O)n1N,-0.5,.,.,.
CC(=O)OCCNc1cc(SCc2ccco2)c2nonc2c1[N+](=O)[O-],9.5*,-44.8,4.4,-0.67
N#C/C(=C/c1cn(-c2ccccc2)nc1-c1cccc(OCc2ccc(F)cc2)c1)C(=O)NCCCn1ccnc1,2.2,62.8*,-5.7,-1.22
Cc1nnc(SCC(=O)NNC(=O)CC#N)[nH]c1=O,0.1,0.6,2.0,1.14
CCNS(=O)(=O)c1ccc(NC(=O)CC(C)c2ccccc2)cc1 (stereo not drawn),1.6,.,.,.
CCN(CC)C(=O)c1sc2nc(-c3cccs3)cc(-c3ccc(Cl)cc3)c2c1N,9.2*,-62.6,3.0,-0.86
COc1ccc(NC(=O)CN2C(=O)N(C)Cc3ccccc32)c(C)c1,1.4,.,.,.
CCN(CC)CCn1c(=S)[nH]c2cc(C(=O)N3CC=C(c4ccccc4)CC3)ccc2c1=O,0.8,.,.,.
CC(=O)Nc1ccc(S(=O)(=O)N2CCN(Cc3cccs3)CC2)cc1,0.3,.,.,.
Cc1ccc(C(=O)/C=C/c2cn(CN3CCN(C)CC3)c3ccccc23)cc1,0.7,72.7*,-14.4,-2.62
Cc1ccc(C(C(=O)NCC2CCCO2)N(Cc2ccccc2)C(=O)c2ccc(-c3ccccc3)[nH]2)o1 (stereo not drawn),10.1*,-73.3,0.6,-0.49
Cc1ccccc1Oc1cc(-n2ncc(Cl)c(Cl)c2=O)ncn1,0.9,-30.9,46.2*,-0.56
COc1ccccc1/C=C(\NC(=O)c1ccc(OC)c(OC)c1)C(=O)Nc1cccc([N+](=O)[O-])c1,6.8,-34.0,3.3,-0.04
COc1ccc(N(C(=O)/C=C/c2ccc(OC)c(OC)c2)C2=CC3CCC(C2)N3C)cc1 (stereo not drawn),1.3,.,.,.
Cc1ccc(/C=C(\NC(=O)c2ccccc2)C(=O)N2CCCC2C(=O)O)cc1 (stereo not drawn),4.7,.,.,.
CCOC(=O)C1=C(O)/C(=C/c2ccc(OCC(=O)O)c(OC)c2)SC1=Nc1ccc(OCC)cc1,3.7,-36.8,1.0,1.1
CC(CNC(=O)CCc1nnc(CCC2CCCCC2)o1)c1ccccc1 (stereo not drawn),0.4,.,.,.
Cc1cc(Cl)ccc1N=c1ssnc1Cl,1.8,63.1*,-12.7,-2.59
CCCCNc1c2c3c(cccc3n(C)c1=O)C(=O)c1ccccc1-2,9.2*,-40.4,7.0,-1.31
CCOC(=O)/C(=N\Nc1ccccc1)c1csc(Nc2ccc(C)cc2)n1,10.2*,-1.4,-1.7,-1.1
COc1ccc(NC(=O)/C(Cl)=C(/Cl)S(=O)Cc2ccccc2)cn1 (stereo not drawn),0.8,-57.8,53.1*,-2.55
Oc1ccccc1C(=S)N1CCN(c2cccc(Cl)c2)CC1,-1.3,.,.,.
O=C(O)CCCCCN1C(=O)/C(=C\c2ccncc2)SC1=S,1.6,-15.5,52.2*,0.91
Cc1cccc(C)c1NC(=S)N(Cc1ccccc1)Cc1cccs1,9.5*,.,.,.
CCOC(=O)c1cc2c(=O)n3ccccc3nc2n(C(C)C)c1=NC(=O)c1c(-c2c(F)cccc2Cl)noc1C,10.0*,-21.7,0.8,0.25
SMILES,RAM network inh,BB579 growth dn,Yeast life ext,sdo1 growth
CCCCCc1nnc(NC(=O)C(=O)OCC)s1,-0.3,-47.4,39.0*,1.63
O=C(Nc1ccc(C(=O)O)cc1)/C(=C\c1ccc2c(c1)OCO2)NC(=O)c1ccc(Br)cc1,10.7*,.,.,.
O=C(O)c1ccccc1Cc1nc2cc(Cl)ccc2c(=O)[nH]1,8.6*,.,.,.
COCCNC(=O)C(OC(=O)C1=Cc2ccccc2OC1)C(C)C (stereo not drawn),-1.2,.,.,.
COc1ccc([N+](=O)[O-])cc1NC(=O)CSCc1ccc(Br)cc1,10.6*,-41.5,-1.6,-1.2
Cc1ccc(S(=O)(=O)N2CCC(=O)N(C(CO)C(C)C)CC2)cc1 (stereo not drawn),1.5,-29.1,1.5,0.76
Cc1ccc(C(=O)NS(=O)(=O)c2ccc(N=NN(C)C)cc2)cc1,-0.7,.,.,.
Cc1nn(C(C)(C)C)c(OC(=O)c2ccc3c(c2)OCO3)c1Sc1ccccc1,6.5,-53.6,0.0,-0.7
CC(C)Cn1c(=O)c(C(=O)Nc2ccccc2S(N)(=O)=O)c(O)c2ccccc21,0.4,-29.3,3.2,-2.35
